In ChEMBL document CHEMBL4402517, “Rational modification of Mannich base-type derivatives as novel antichagasic compounds: Synthesis, in vitro and in vivo evaluation” (Bioorg Med Chem, 2019):

How the values were obtained:
[1] = Genotoxicity in Salmonella typhimurium TA1535 harboring pSK1002 assessed as survival at 0.5 mg/ml in absence of Sprague-Dawley rat liver S9 fraction metabolic activation by SOS/umu assay relative to control; format: toxicity; conditions: salmonella enterica subsp. enterica serovar typhimurium, read-out: Survival
In short: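 Survival of S. typhimurium TA1535/pSK1002 exposed to a range of compound concentrations with or without S9 mix in 96-well format. Survival percentage measured as the cytotoxicity arm of the SOS/umu test. Concentrations with survival ≥80% are counted as non-cytotoxic.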

[2] = (§1) Toxicity in BALB/c mouse infected with Trypanosoma cruzi MHOM/Pe/2011/Arequipa;DTU 5 bloodstream trypomastigote assessed as increase in serum total bilirubin level in chronic phase at 20 mg/kg/day, po administered for 5 consecutive days starting from day 70 post infection measured on day 100 post infection relative to control; format: organism-based; conditions: in vivo
[3] = (§2) Toxicity in BALB/c mouse infected with Trypanosoma cruzi MHOM/Pe/2011/Arequipa;DTU 5 bloodstream trypomastigote assessed as change in serum urea level in acute phase at 20 mg/kg/day, po administered for 5 consecutive days starting from day 8 post infection and measured on day 100 post infection by biochemical analysis relative to control; format: organism-based; conditions: in vivo
[4] = (§3) Toxicity in BALB/c mouse infected with Trypanosoma cruzi MHOM/Pe/2011/Arequipa;DTU 5 bloodstream trypomastigote assessed as decrease in serum alkaline phosphatase level in chronic phase at 20 mg/kg/day, po administered for 5 consecutive days starting from day 70 post infection and measured at day 76 post infection relative to control; format: organism-based; set-up: scale not given: the % may be the effect or the level left; conditions: in vivo
[5] = tested on: Trypanosoma cruzi; experiment: Antitrypanosomal activity against Trypanosoma cruzi MHOM/Pe/2011/Arequipa;DTU 5 epimastigote assessed as effect on parasite glycolytic pathway by measuring decrease in succinate excretion at IC50 after 72 hrs by H NMR method relative to control; format: functional; set-up: scale not given: the % may be the effect or the level left
In short: (§4)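 Cells were spun at 800 × g for 10 min and culture supernatants analysed by 1H NMR. Catabolite peaks were expressed as % variation versus untreated parasites.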

[6] = as §1, with “change” for “increase”, “urea” for “total bilirubin”; format: organism-based; conditions: in vivo
[7] = as §2, with “increase” for “change”, “lactate dehydrogenase” for “urea”; format: organism-based; conditions: in vivo
[8] = as §2, with “creatine kinase muscle to brain ratio” for “urea”; format: organism-based; conditions: in vivo
[9] = as §3, with “increase” for “decrease”, “aspartate aminotransferase” for “alkaline phosphatase”; format: organism-based; conditions: in vivo
[10] = as §2, with “alkaline phosphatase” for “urea”, “days” for “days starting from day 8 post infection”; format: organism-based; conditions: in vivo
[11] = tested on: Trypanosoma cruzi; experiment: Antitrypanosomal activity against Trypanosoma cruzi MHOM/Pe/2011/Arequipa;DTU 5 epimastigote assessed as effect on parasite glycolytic pathway by measuring increase in succinate excretion at IC50 after 72 hrs by H NMR method relative to control; format: functional; in short: as §4
[12] = as §1, with “change” for “increase”, “alkaline phosphatase” for “total bilirubin”; format: organism-based; conditions: in vivo
[13] = Mutagenecity against Salmonella typhimurium TA98 assessed as number of colonies at 22.2 ug/plate in absence of Sprague-Dawley rat S9 measured after 48 hrs by Ames test (reference value: 3 +/- 2.6); format: toxicity; conditions: salmonella enterica subsp. enterica serovar typhimurium, s9, 48 h
[14] = Mutagenecity against Salmonella typhimurium TA 102 assessed as number of colonies at 22.2 ug/plate in absence of Sprague-Dawley rat S9 with metabolic activation measured after 48 hrs by Ames test (reference value: 78.7 +/- 7.8); format: toxicity; conditions: salmonella enterica subsp. enterica serovar typhimurium, s9, 48 h
[15] = tested on: Trypanosoma cruzi; experiment: Antitrypanosomal activity against Trypanosoma cruzi MHOM/Pe/2011/Arequipa;DTU 5 bloodstream trypomastigotes infected in BALB/c mouse assessed as decrease in splenomegaly in acute phase at 20 mg/kg/day, po administered for 5 consecutive days starting from day 8 post infection relative to untreated control; format: functional; set-up: scale not given: the % may be the effect or the level left
In short: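 Female BALB/c mice (three per group) were infected i.p. with 5 × 10^5 Arequipa trypomastigotes and dosed orally at 20 mg/kg/day for 5 days in 5% DMSO/0.5% HPMC. Controls were uninfected and vehicle-only groups. At the end of the experiment spleens were weighed and expressed as % of body weight.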

[16] = Mutagenecity against Salmonella typhimurium TA 102 assessed as number of colonies at 66.7 ug/plate in presence of Sprague-Dawley rat S9 with metabolic activation measured after 48 hrs by Ames test (reference value: 72 +/- 1); format: toxicity, subcellular; conditions: salmonella enterica subsp. enterica serovar typhimurium, s9, 48 h
[17] = tested on: Trypanosoma cruzi; experiment: Antitrypanosomal activity against Trypanosoma cruzi MHOM/Pe/2011/Arequipa;DTU 5 epimastigote assessed as effect on parasite glycolytic pathway by measuring increase in pyruvate excretion at IC50 after 72 hrs by H NMR method relative to control; format: functional; in short: as §4
[18] = as §3, with “change” for “decrease”, “uric acid” for “alkaline phosphatase”; format: organism-based; conditions: in vivo
[19] = Mutagenecity against Salmonella typhimurium TA98 assessed as number of colonies at 7.4 ug/plate in presence of Sprague-Dawley rat S9 measured after 48 hrs by Ames test (reference value: 4 +/- 2); format: toxicity, subcellular; conditions: salmonella enterica subsp. enterica serovar typhimurium, s9, 48 h
[20] = as §1, with “change” for “increase”, “uric acid” for “total bilirubin”; format: organism-based; conditions: in vivo
[21] = Mutagenecity against Salmonella typhimurium TA1535 assessed as number of colonies at 7.4 […] in presence of Sprague-Dawley rat S9 measured after 48 hrs by Ames test (reference value: 5 +/- 3.6); format: toxicity, subcellular; conditions: salmonella enterica subsp. enterica serovar typhimurium, s9, 48 h
[22] = Mutagenecity against Salmonella typhimurium TA 100 assessed as number of colonies at 200 ug/plate in presence of Sprague-Dawley rat S9 with metabolic activation measured after 48 hrs by Ames test (reference value: 47.3 +/- 5.7); format: toxicity, subcellular; conditions: salmonella enterica subsp. enterica serovar typhimurium, s9, 48 h
[23] = Mutagenecity against Salmonella typhimurium TA1535 assessed as number of colonies at 22.2 ug/plate in absence of Sprague-Dawley rat S9 measured after 48 hrs by Ames test (reference value: 13.3 +/- 2.5); format: toxicity; conditions: salmonella enterica subsp. enterica serovar typhimurium, s9, 48 h
[24] = Mutagenecity against Salmonella typhimurium TA 100 assessed as number of colonies at 7.4 ug/plate in absence of Sprague-Dawley rat S9 with metabolic activation measured after 48 hrs by Ames test (reference value: 35.7 +/- 0.6); format: toxicity; conditions: salmonella enterica subsp. enterica serovar typhimurium, s9, 48 h
[25] = tested on: Trypanosoma cruzi; experiment: Antitrypanosomal activity against Trypanosoma cruzi MHOM/Pe/2011/Arequipa;DTU 5 bloodstream trypomastigote infected in BALB/c mouse assessed as reduction in parasitemia […] at 20 mg/kg/day, po administered for 5 consecutive days starting from day 8 post infection measured every 2 to 3 days starting from day 7 post infection by Neubauer chamber relative to untreated control; format: functional; set-up: scale not given: the % may be the effect or the level left
In short: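 Female BALB/c mice (three per group) were infected i.p. with 5 × 10^5 Arequipa bloodstream trypomastigotes, with parasitemia confirmed on day 7 pi. Oral dosing was 20 mg/kg/day on days 8–12 pi in 5% DMSO/0.5% HPMC; controls received vehicle. Bloodstream trypomastigotes were counted through the acute phase until day 48 pi.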

[26] = Mutagenecity against Salmonella typhimurium TA97a assessed as number of colonies at 22.2 ug/plate in absence of Sprague-Dawley rat S9 with metabolic activation measured after 48 hrs by Ames test ( Rvb = 37 +/- 6.5); format: toxicity; conditions: salmonella enterica subsp. enterica serovar typhimurium, s9, 48 h

Question: For `O=C(CCN1CCN(c2ccc(C(F)(F)F)cc2)CC1)c1ccc(O)cc1`, which viability at 0.5 mg/ml [1] is on record?
Answer: 155%

Question: And the Activity [2]?
Answer: <= 20%

Question: And the Activity [3]?
Answer: > 10%

Question: And the Activity [4]?
Answer: <= 10%

Question: And the Activity [5]?
Answer: 80%

Question: And the Activity [6]?
Answer: > 10%

Question: With `O=C(Cn1ccnc1[N+](=O)[O-])NCc1ccccc1` [BENZNIDAZOLE] as the compound, how does the Activity [7] read?
Answer: <= 10%

Question: What about the Activity [8] of the same compound?
Answer: > 10%

Question: And the Activity [9]?
Answer: <= 10%

Question: And the Activity [10]?
Answer: > 10%

Question: Which Activity [11] does the source give for `O=C(CCN1CCN(c2ccc(Cl)cc2)CC1)c1ccc(O)cc1` here?
Answer: 34%

Question: What about the Activity [12] of the same compound?
Answer: > 10%

Question: What about the Activity [13] of the same compound?
Answer: 4.7

Question: And the Activity [14]?
Answer: 69.7

Question: And the Activity [15]?
Answer: 44%

Question: What about the Activity [16] of the same compound?
Answer: 72.3

Question: What about the Activity [17] of the same compound?
Answer: 36%

Question: And the Activity [18]?
Answer: > 10%

Question: And the Activity [19]?
Answer: 6

Question: What about the Activity [20] of the same compound?
Answer: > 10%

Question: And the Activity [21]?
Answer: 5.5

Question: What about the Activity [22] of the same compound?
Answer: 42.3

Question: And the Activity [23]?
Answer: 4

Question: What about the Activity [24] of the same compound?
Answer: 32.3

Question: What about the Activity [25] of the same compound?
Answer: 70%

Question: What about the Activity [26] of the same compound?
Answer: 35.7
